Test system: T1, A0A140T8K0
T1 sequence (whole entry): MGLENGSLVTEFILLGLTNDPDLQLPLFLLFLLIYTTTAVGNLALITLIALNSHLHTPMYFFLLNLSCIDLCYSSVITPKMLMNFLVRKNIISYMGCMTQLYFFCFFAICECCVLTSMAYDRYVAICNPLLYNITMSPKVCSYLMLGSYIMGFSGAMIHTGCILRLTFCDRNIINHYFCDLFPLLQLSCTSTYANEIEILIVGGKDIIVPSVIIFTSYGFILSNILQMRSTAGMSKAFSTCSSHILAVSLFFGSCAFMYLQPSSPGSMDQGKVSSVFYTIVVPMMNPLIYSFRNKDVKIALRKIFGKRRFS
Conditions: stereoisomer not certain
Outline: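 Each entry records the cell line, G-protein, co-transfected protein and tags used. Methods varied with the source, often transient luciferase assays in mammalian cell lines. A receptor–molecule pair is called responsive (active) if the original authors judged its signal statistically different from baseline and non-responsive (inactive) otherwise.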

Odorant receptor agonist call, inactive:
CC=Cc1ccc(OC)cc1, CSSSC, CCCCCC=CCCC=O, Cc1ccc2c(c1)OCC(=O)CO2, COC(OC)c1ccccc1, CNc1ccccc1C(=O)OC, C=C1C2CCC(C2)C1(C)C (stereo unspecified), Cc1ccccc1OC(=O)C(C)C, COc1nccnc1C, C=C(C)C1CC=C(C)CC1 (stereo unspecified), CCCC(C)C(=O)OCC (stereo unspecified), CCCCCCCOC(=O)C(C)C, CC(=O)OC1(C)CCC23CC1C(C)(C)C2CCC3C (stereo unspecified), CCSSCC, CCCCCOC(=O)CCC, CC(C)CS, O=C(O)CCCCCBr, CC(=O)OCc1ccc2c(c1)OCO2, C=CC(=C)CCC=C(C)CCC=C(C)C, CCc1occc(=O)c1O, O=C([O-])CCCCCCC(=O)[O-].[H+].[H+], CCCCCC(C=O)=Cc1ccccc1, C=C(C)C1CCC2(C)OC2C1 (stereo unspecified), C=CC(=C)CCC=C(C)C, CCC=CCCCCC=O, OCC=Cc1ccccc1, OCCc1ccccc1, CC(C)=C1CCC(C)CC1=O (stereo unspecified), CCCCCCC(=O)OCCCC, C=C(C)C1CCC(C)C(O)C1 (stereo unspecified), CC(CC=O)CCCC(C)(C)O (stereo unspecified), CCCCCC(C)O (stereo unspecified), CCCCCC(=Cc1ccccc1)C(OC)OC, C=C(CC)CCCC(C)(C)O, O=C(OCc1ccccc1)c1ccccc1O

Odorant receptor agonist call, active:
O=C(O)CCCCCCCCC(=O)O

— the M2OR odorant receptor database
